{
  "source": "ChEMBL document CHEMBL1138318",
  "about": "“Synthesis and evaluation of the antiproliferative activities of derivatives of carboxyalkyl isoflavones linked to N-t-Boc-hexylenediamine” (J Med Chem, 2007)",
  "key": {"[1]": {"test": "Inhibition of DNA synthesis in human MLS cells assessed as ratio of treated to untreated control at 1.1 uM after 48 hrs by [3H]thymidine incorporation assay", "format": "functional", "procedure,_shortened": "(§1)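 [3H]-thymidine incorporation into DNA in human MLS ovarian or 320DM colon cancer cells; antagonist tested at 1.1 µM alone or with estradiol at 30 nM or 300 nM. Reported as ratio of experimental to control (E/C) DNA synthesis, means ± SD of 8–16 incubates from 2–4 experiments; significance flagged at p < 0.05 and p < 0.01.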"}, "[2]": {"test": "Inhibition of DNA synthesis in human 320DM cells assessed as ratio of treated to untreated control at 1.1 uM after 48 hrs by [3H]thymidine incorporation assay", "format": "functional", "procedure,_shortened": "as §1"}, "[3]": {"test": "Inhibition of 30 nM estradiol induced stimulation of DNA synthesis in human MLS cells assessed as ratio of treated to untreated control at 1.1 uM after 48 hrs by [3H]thymidine incorporation assay", "format": "functional", "procedure,_shortened": "as §1"}, "[4]": {"test": "Inhibition of 30 nM estradiol induced stimulation of DNA synthesis in human 320DM cells assessed as ratio of treated to untreated control at 1.1 uM after 48 hrs by [3H]thymidine incorporation assay", "format": "functional", "procedure,_shortened": "as §1"}, "[5]": {"test": "Inhibition of 300 nM estradiol induced stimulation of DNA synthesis in human MLS cells assessed as ratio of treated to untreated control at 1.1 uM after 48 hrs by [3H]thymidine incorporation assay", "format": "functional", "procedure,_shortened": "as §1"}, "[6]": {"test": "Inhibition of 300 nM estradiol induced stimulation of DNA synthesis in human 320DM cells assessed as ratio of treated to untreated control at 1.1 uM after 48 hrs by [3H]thymidine incorporation assay", "format": "functional", "procedure,_shortened": "as §1"}, "[7]": {"system": "A2780", "test": "Inhibition of DNA synthesis in human A2780 cells assessed as ratio of treated to untreated control at 3 uM after 48 hrs by [3H]thymidine incorporation assay", "format": "functional", "procedure,_shortened": "(§2)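 Single-concentration screen by [3H]-thymidine incorporation into DNA. Test compounds were used at 0.3 µM in C4–2B cells and at 3 µM in 320DM, MLS, A2780, H295R and VSMC cells. Estradiol 17β was used at 30 nM throughout. Values are experimental/control DNA-synthesis ratios, given as means ± SD of 8–16 incubates from 2–4 experiments.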"}, "[8]": {"test": "Inhibition of DNA synthesis in human 320DM cells assessed as ratio of treated to untreated control at 3 uM after 48 hrs by [3H]thymidine incorporation assay", "format": "functional", "procedure,_shortened": "as §2"}, "[9]": {"test": "Inhibition of DNA synthesis in human MLS cells assessed as ratio of treated to untreated control at 3 uM after 48 hrs by [3H]thymidine incorporation assay", "format": "functional", "procedure,_shortened": "as §2"}, "[10]": {"test": "Inhibition of DNA synthesis in human H295R cells assessed as ratio of treated to untreated control at 3 uM after 48 hrs by [3H]thymidine incorporation assay", "format": "functional", "procedure,_shortened": "as §2"}, "[11]": {"system": "LNCaP C4-2B", "test": "Inhibition of DNA synthesis in human C4-2B cells assessed as ratio of treated to untreated control at 0.3 uM after 48 hrs by [3H]thymidine incorporation assay", "format": "functional", "procedure,_shortened": "as §2"}, "[12]": {"test": "Inhibition of DNA synthesis in human VSMC cells assessed as ratio of treated to untreated control at 3 uM after 48 hrs by [3H]thymidine incorporation assay"}, "[13]": {"test": "Inhibition of DNA synthesis in human H295R cells assessed as ratio of treated to untreated control at 30 nM after 48 hrs by [3H]thymidine incorporation assay", "format": "functional", "procedure,_shortened": "as §2"}, "[14]": {"system": "LNCaP C4-2B", "test": "Inhibition of DNA synthesis in human C4-2B cells assessed as ratio of treated to untreated control at 30 nM after 48 hrs by [3H]thymidine incorporation assay", "format": "functional", "procedure,_shortened": "as §2"}, "[15]": {"test": "Inhibition of DNA synthesis in human VSMC cells assessed as ratio of treated to untreated control at 30 nM after 48 hrs by [3H]thymidine incorporation assay", "format": "cell-based", "details": "0.03 µM", "procedure,_shortened": "as §2"}, "[16]": {"test": "Stimulation of DNA synthesis in human MLS cells assessed as ratio of treated to untreated control at 300 nM after 48 hrs by [3H]thymidine incorporation assay", "format": "functional", "procedure,_shortened": "(§3)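 Estradiol-driven proliferation in MLS and 320DM cells, measured by [3H]-thymidine incorporation. Cells were exposed to estradiol at 30 or 300 nM, alone or with compound (0.3 µM) or ICI 182780 (1.1 µM). Values are E/C ratios versus untreated control, given as means ± SD of 8–16 incubates from 2–4 experiments.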"}, "[17]": {"test": "Inhibition of DNA synthesis in human 320DM cells assessed as ratio of treated to untreated control at 30 nM after 48 hrs by [3H]thymidine incorporation assay", "format": "functional", "procedure,_shortened": "as §2"}, "[18]": {"test": "Inhibition of DNA synthesis in human MLS cells assessed as ratio of treated to untreated control at 30 nM after 48 hrs by [3H]thymidine incorporation assay", "format": "functional", "procedure,_shortened": "as §2"}, "[19]": {"system": "A2780", "test": "Inhibition of DNA synthesis in human A2780 cells assessed as ratio of treated to untreated control at 30 nM after 48 hrs by [3H]thymidine incorporation assay", "format": "functional", "procedure,_shortened": "as §2"}, "[20]": {"test": "Stimulation of DNA synthesis in human 320DM cells assessed as ratio of treated to untreated control at 300 nM after 48 hrs by [3H]thymidine incorporation assay", "format": "functional", "procedure,_shortened": "as §3"}},
  "data": [
    {"smiles": "C[C@]12CC[C@@H]3c4ccc(O)cc4C[C@@H](CCCCCCCCC[S+]([O-])CCCC(F)(F)C(F)(F)F)[C@H]3[C@@H]1CC[C@@H]2O", "note": "(stereo not given in full) [FULVESTRANT]", "values": [
      {"measurement": "Ratio", "setting": "[1]", "result": 0.52},
      {"measurement": "Ratio", "setting": "[2]", "result": 0.63},
      {"measurement": "Ratio", "setting": "[3]", "result": 0.53},
      {"measurement": "Ratio", "setting": "[4]", "result": 0.63},
      {"measurement": "Ratio", "setting": "[5]", "result": 0.95},
      {"measurement": "Ratio", "setting": "[6]", "result": 0.92}
    ]},
    {"smiles": "COc1ccc(-c2c(CCCC(=O)NCCCCCCNC(=O)OC(C)(C)C)oc3cc(O)cc(O)c3c2=O)cc1", "values": [
      {"measurement": "Ratio", "setting": "[7]", "result": 0.64},
      {"measurement": "Ratio", "setting": "[8]", "result": 0.22},
      {"measurement": "Ratio", "setting": "[9]", "result": 0.05},
      {"measurement": "Ratio", "setting": "[10]", "result": 0.55},
      {"measurement": "Ratio", "setting": "[11]", "result": 0.41},
      {"measurement": "Ratio", "setting": "[12]", "result": 0.74}
    ]},
    {"smiles": "CC(C)(C)OC(=O)NCCCCCCNC(=O)CCCc1oc2cc(O)cc(O)c2c(=O)c1-c1ccc(O)cc1", "values": [
      {"measurement": "Ratio", "setting": "[7]", "result": 1.12},
      {"measurement": "Ratio", "setting": "[8]", "result": 0.2},
      {"measurement": "Ratio", "setting": "[10]", "result": 0.6},
      {"measurement": "Ratio", "setting": "[11]", "result": 0.75},
      {"measurement": "Ratio", "setting": "[12]", "result": 0.78}
    ]},
    {"smiles": "C[C@]12CC[C@@H]3c4ccc(O)cc4CC[C@H]3[C@@H]1CC[C@@H]2O", "note": "[ESTRADIOL]", "values": [
      {"measurement": "Ratio", "setting": "[13]", "result": 2.1},
      {"measurement": "Ratio", "setting": "[14]", "result": 2.1},
      {"measurement": "Ratio", "setting": "[15]", "result": 0.55},
      {"measurement": "Ratio", "setting": "[16]", "result": 1.7},
      {"measurement": "Ratio", "setting": "[17]", "result": 2.06},
      {"measurement": "Ratio", "setting": "[18]", "result": 2.35},
      {"measurement": "Ratio", "setting": "[19]", "result": 1.42},
      {"measurement": "Ratio", "setting": "[20]", "result": 1.87}
    ]}
  ]
}
